Laboratory results published in EPA's CvTdb concentration-time database.

Key:
[1] = system: Rat; test: concentration in plasma after dosing; conditions: dosed: Wyeth-14643, 2.0 mg/kg, oral, Male, Sprague-Dawley
[2] = system: Rat; test: concentration in plasma after dosing; conditions: 5 min; dosed: Wyeth-14643; 2.0 mg/kg; oral; Male; Sprague-Dawley
[3] = system: Rat; test: concentration in plasma after dosing; conditions: 40 min; dosed: Bis 2-Chloroethoxy Methane; 20 mg/kg; iv; Female; F344
[4] = system: Rat; test: concentration in liver after dosing; conditions: 5 h; dosed: Bis 2-Chloroethoxy Methane; 20 mg/kg; iv; Male; F344
[5] = system: Rat; test: concentration in heart after dosing; conditions: 10 min; dosed: Bis 2-Chloroethoxy Methane; 20 mg/kg; iv; Female; F344
[6] = system: Rat; test: concentration in heart after dosing; conditions: 10 min; dosed: Bis 2-Chloroethoxy Methane; 20 mg/kg; iv; Female; F344; remark: listed apart in the source
[7] = system: Rat; test: concentration in plasma after dosing; conditions: 4 h; dosed: Bis 2-Chloroethoxy Methane; 20 mg/kg; iv; Male; F344
[8] = system: Rat; test: concentration in liver after dosing; conditions: 40 min; dosed: Bis 2-Chloroethoxy Methane; 20 mg/kg; iv; Male; F344
[9] = system: Rat; test: concentration in thymus after dosing; conditions: 8 h; dosed: Bis 2-Chloroethoxy Methane; 20 mg/kg; iv; Female; Harlan Sprague-Dawley
[10] = system: Rat; test: concentration in thymus after dosing; conditions: 40 min; dosed: Bis 2-Chloroethoxy Methane; 20 mg/kg; iv; Male; F344
[11] = system: Rat; test: concentration in thymus after dosing; conditions: 1 h; dosed: Bis 2-Chloroethoxy Methane; 20 mg/kg; iv; Male; F344
[12] = system: Rat; test: concentration in heart after dosing; conditions: 20 min; dosed: Bis 2-Chloroethoxy Methane; 20 mg/kg; iv; Female; F344
[13] = system: Rat; test: concentration in plasma after dosing; conditions: dosed: Bis 2-Chloroethoxy Methane, 40 mg/kg, iv, Male, Harlan Sprague Dawley
[14] = system: Rat; test: concentration in brain after dosing; conditions: 12 h; dosed: Fluorotelomer alcohol 8+2; 80 mg/kg; oral; Female; Harlan Sprague Dawley
[15] = system: Rat; test: concentration in plasma after dosing; conditions: 4 h; dosed: Di-n-butyl phthalate; 100 mg/kg; oral; Male; Sprague-Dawley
[16] = system: Rat; test: concentration in plasma after dosing; conditions: 5 min; dosed: Di-n-butyl phthalate; 50 mg/kg; oral; Male; Sprague-Dawley
[17] = system: Rat; test: concentration in plasma after dosing; conditions: 6 h; dosed: Di-n-butyl phthalate; 20 mg/kg; iv; Male; Sprague-Dawley
[18] = system: Rat; test: concentration in kidney after dosing; conditions: 864 h; dosed: Perfluorodecanoic acid; 10 mg/kg; oral; Male; Harlan Sprague Dawley
[19] = system: Rat; test: concentration in kidney after dosing; conditions: 1848 h; dosed: Perfluorodecanoic acid; 10 mg/kg; oral; Female; Harlan Sprague Dawley
[20] = system: Rat; test: concentration in liver after dosing; conditions: 3360 h; dosed: Perfluorodecanoic acid; 10 mg/kg; oral; Female; Harlan Sprague Dawley
[21] = system: Rat; test: concentration in plasma after dosing; conditions: dosed: Perfluorodecanoic acid, 2 mg/kg, oral, Male, Harlan Sprague Dawley
[22] = system: Rat; test: concentration in plasma after dosing; conditions: 3 h; dosed: Thiodiglycolic Acid; 20 mg/kg; iv; Female; Harlan Sprague Dawley
[23] = system: Rat; test: concentration in plasma after dosing; conditions: 40 min; dosed: Thiodiglycolic Acid; 20 mg/kg; iv; Female; Harlan Sprague Dawley
[24] = system: Rat; test: concentration in heart after dosing; conditions: 1 h; dosed: Thiodiglycolic Acid; 20 mg/kg; iv; Male; Harlan Sprague Dawley
[25] = system: Rat; test: concentration in liver after dosing; conditions: 6.667 h; dosed: Thiodiglycolic Acid; 20 mg/kg; iv; Female; Harlan Sprague Dawley
[26] = system: Rat; test: concentration in plasma after dosing; conditions: 1 h; dosed: Thiodiglycolic Acid; 20 mg/kg; iv; Female; Harlan Sprague Dawley
[27] = system: Rat; test: concentration in thymus after dosing; conditions: 20 min; dosed: Thiodiglycolic Acid; 20 mg/kg; iv; Female; Harlan Sprague Dawley
[28] = system: Rat; test: concentration in thymus after dosing; conditions: 20 min; dosed: Thiodiglycolic Acid; 20 mg/kg; iv; Female; F344
[29] = system: Rat; test: concentration in thymus after dosing; conditions: 6.667 h; dosed: Thiodiglycolic Acid; 20 mg/kg; iv; Female; Harlan Sprague Dawley
[30] = system: Rat; test: concentration in heart after dosing; conditions: 8 h; dosed: Thiodiglycolic Acid; 20 mg/kg; iv; Female; Harlan Sprague Dawley
[31] = system: Rat; test: concentration in plasma after dosing; conditions: dosed: dichloroacetic acid, 10 mg/kg, oral, Male, Harlan Sprague Dawley
[32] = system: human; test: concentration in plasma after dosing; negative times count back from the end of exposure; conditions: dosed: trichloroethylene, 100 ppm, inhalation, duration: 4 hr, person
Method in brief: (§1)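 Points were largely digitised from plot screenshots with WebPlotDigitizer or otherwise copied from tables, and they remain in the units each source reported. They come from published in vivo toxicokinetic studies and two structured collections. Sampling and analytical methods follow each source and were often not reported.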

[33] = system: human; test: concentration in blood after dosing; conditions: dosed: trichloroethylene, 100 ppm, inhalation, duration: 6 hr, person
Method in brief: as §1

Cc1cccc(Nc2cc(Cl)nc(SCC(=O)O)n2)c1C
[1]
Conditions | concentration in plasma [ng/mL]
0.5 h | 1670
5 h | 507

Conditions | concentration in plasma [ng/mL]
[2] | 401

ClCCOCOCCCl [Bis 2-Chloroethoxy Methane]
Conditions | concentration in heart [ng/g] | concentration in liver [ng/g] | concentration in plasma [ng/mL] | concentration in thymus [ng/g]
[3] | – | – | 1720 | –
[4] | – | 33.4 | – | –
[5] | 12100 | – | – | –
[6] | 11400 | – | – | –
[7] | – | – | 83.3 | –
[8] | – | 3320 | – | –
[9] | – | – | – | 13.1
[10] | – | – | – | 8210
[11] | – | – | – | 5370
[12] | 6800 | – | – | –

[13]
Conditions | concentration in plasma [ng/mL]
6.667 h | 40.1
20 min | 9720

OCCC(F)(F)C(F)(F)C(F)(F)C(F)(F)C(F)(F)C(F)(F)C(F)(F)C(F)(F)F [Fluorotelomer alcohol 8+2]
Conditions | concentration in brain [ng/g]
[14] | 164

CCCCOC(=O)c1ccccc1C(=O)O [Mono-n-butyl phthalate]
Conditions | concentration in plasma [ng/mL]
[15] | 3210
[16] | 2400
[17] | 601

O=C(O)C(F)(F)C(F)(F)C(F)(F)C(F)(F)C(F)(F)C(F)(F)C(F)(F)C(F)(F)C(F)(F)F [Perfluorodecanoic acid]
Conditions | concentration in kidney [ng/g] | concentration in liver [ng/g]
[18] | 6720 | –
[19] | 10100 | –
[20] | – | 7670

[21]
Conditions | concentration in plasma [ng/mL]
12 h | 7480
1200 h | 1470

O=C(O)CSCC(=O)O [Thiodiglycolic Acid]
Conditions | concentration in heart [ng/g] | concentration in liver [ng/g] | concentration in plasma [ng/mL] | concentration in thymus [ng/g]
[22] | – | – | 510 | –
[23] | – | – | 4120 | –
[24] | 1930 | – | – | –
[25] | – | 2190 | – | –
[26] | – | – | 2900 | –
[27] | – | – | – | 5770
[28] | – | – | – | 4680
[29] | – | – | – | 391
[30] | 376 | – | – | –

O=C(O)C(Cl)Cl [dichloroacetic acid]
concentration in plasma [ng/mL]
Conditions | 0 h | 0.25 h | 0.5 h | 1.75 h | 2 min | 4 h | 12 h
[31] | – | – | 637 | – | 398 | – | –
[32] | 8 | 5 | 5 | 4 | – | 5 | 5

[32], during exposure
Conditions | concentration in plasma [ng/mL]
-2 h | 4
-1 h | 10

O=C(O)C(Cl)(Cl)Cl [trichloroacetic acid]
[33]
Conditions | concentration in blood [ng/mL]
0 h | 11900
18 h | 32600
24 h | 50300
42 h | 32200
48 h | 51100
66 h | 51000
72 h | 55100
90 h | 49000
96 h | 64900
160 h | 28900
